≈ marks a conversion by molar mass, not a printed value. Calls of active or inactive are those of the source. No cut-off for these calls is given here.
Tests used:
Staphylococcus aureus [1] = test: Antibacterial activity against Staphylococcus aureus ATCC 29213 after 24 hrs by micro dilution method; type: functional; details: ATCC 29213, 24 h
Outline: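 Broth microdilution in Mueller Hinton broth. Inoculum from a 24 h culture in saline, set to 0.5 McFarland and diluted to a final 5 × 10^6 CFU mL-1. Two-fold serial dilutions, final 0.25–256 µg mL-1. Incubated 37 °C for 24 h and read visually. MIC is the lowest concentration with no turbidity.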

Staphylococcus aureus [2] = test: Antibacterial activity against methicillin-resistant Staphylococcus aureus 15187 after 24 hrs by micro dilution method; type: functional; details: Staphylococcus aureus, 15187, 24 h
Outline: (§1)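 Broth microdilution in Mueller Hinton broth, two-fold serial dilutions, final 0.25 to 256 µg mL-1. Inoculum from 24 h culture in saline, set to 0.5 McFarland, diluted to a final 5 × 10^6 CFU mL-1. Plates held at 37 °C for 24 h and read by eye. MIC is the lowest concentration with no turbidity.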

Enterococcus [3] = test: Antibacterial activity against vancomycin-resistant Enterococcus after 24 hrs by micro dilution method; type: functional; outline: as §1
Staphylococcus aureus [4] = test: Antibacterial activity against Staphylococcus aureus ATCC 29213 treated for 24 hrs followed by compound treated at 2 to 16 times MIC measured after 24 hrs by micro dilution method; type: functional; details: ATCC 29213, 24 h
Staphylococcus aureus [5] = test: Antibacterial activity against methicillin-resistant Staphylococcus aureus 15187 treated for 24 hrs followed by compound treated at 2 to 16 times MIC measured after 24 hrs by micro dilution method; type: functional; details: Staphylococcus aureus, 15187, 24 h
Outline: (§2)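 MBC taken from the same 24 h microdilution plates (Mueller Hinton broth, final inoculum 5 × 10^6 CFU mL-1, 37 °C). […] Spots were incubated 24 h and colonies counted. MBC is the lowest concentration giving a 3 log drop from the starting inoculum.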

Enterococcus [6] = test: Antibacterial activity against vancomycin-resistant Enterococcus treated for 24 hrs followed by compound treated at 2 to 16 times MIC measured after 24 hrs by micro dilution method; type: functional; outline: as §2
Candida albicans = test: Antifungal activity against Candida albicans ATCC 90028; type: functional
Aspergillus fumigatus = test: Antifungal activity against Aspergillus fumigatus LSI-II; type: functional
HL-60 = test: Antiproliferative activity against human HL60 cells after 48 hrs by sulforhodamine B assay; type: functional, cell-based; details: HL-60, 48 h
Outline: (§3)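 Sulforhodamine B assay following NCI guidelines. Log-phase cells seeded at 10^4 cells/well and allowed to attach for 24 h at 37 °C, 5% CO2. Exposed 48 h to 1:10 serial dilutions, four replicate wells per condition. Fixed with 50% cold TCA for 1 h at 4 °C, stained, dye dissolved in tris buffer, OD read at 540 nm. Blank-subtracted growth expressed relative to untreated (100%) and reported as IC50.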

PC-3 = test: Antiproliferative activity against human PC3 cells after 48 hrs by sulforhodamine B assay; type: functional, cell-based; details: PC-3, 48 h; outline: as §3
MOLT-4 = test: Antiproliferative activity against human MOLT4 cells after 48 hrs by sulforhodamine B assay; type: functional, cell-based; details: MOLT-4, 48 h; outline: as §3

| SMILES | MIC (Staphylococcus aureus [1]) | MIC (Staphylococcus aureus [2]) | MIC (Enterococcus [3]) | MBC (Staphylococcus aureus [4]) | MBC (Staphylococcus aureus [5]) | MBC (Enterococcus [6]) | MIC (Candida albicans) | MIC (Aspergillus fumigatus) | IC50 (HL-60) | IC50 (PC-3) | IC50 (MOLT-4) |
| --- | --- | --- | --- | --- | --- | --- | --- | --- | --- | --- | --- |
| CCCCc1ccc(O)c(-c2cc(CCCC)cc(I)c2O)c1 | > 256 µg/mL | > 256 µg/mL | > 256 µg/mL | > 256 µg/mL | > 256 µg/mL | > 256 µg/mL | inactive | inactive | 50 µM | 60 µM | 66 µM |
| C=CCc1cc(O)c(O)c(-c2cc(CC=C)cc(O)c2O)c1 | 8 µg/mL (≈ 26.8 µM) | 16 µg/mL (≈ 53.6 µM) | 16 µg/mL (≈ 53.6 µM) | 8 µg/mL (≈ 26.8 µM) | 16 µg/mL (≈ 53.6 µM) | 32 µg/mL (≈ 107 µM) | 128 µg/mL (≈ 429 µM) | 64 µg/mL (≈ 215 µM) | > 100 µM | > 100 µM | > 100 µM |
| CCCc1ccc(O)c(-c2cc(CCC)cc(I)c2O)c1 | > 256 µg/mL | > 256 µg/mL | > 256 µg/mL | > 256 µg/mL | > 256 µg/mL | > 256 µg/mL | inactive | inactive | 45 µM | 63 µM | 60 µM |
| CCCCc1ccc(O)c(-c2cc(CCCC)cc(Cl)c2O)c1 | > 256 µg/mL | > 256 µg/mL | > 256 µg/mL | > 256 µg/mL | > 256 µg/mL | > 256 µg/mL | inactive | inactive | > 100 µM | > 100 µM | > 100 µM |
| CCCc1cc(I)c(O)c(-c2cc(CCC)cc(I)c2O)c1 | 64 µg/mL (≈ 123 µM) | 64 µg/mL (≈ 123 µM) | 64 µg/mL (≈ 123 µM) | 64 µg/mL (≈ 123 µM) | 64 µg/mL (≈ 123 µM) | 64 µg/mL (≈ 123 µM) | inactive | inactive | 7 µM | 7 µM | 18 µM |
| CCCCc1ccc(O)c(-c2cc(CCCC)cc(Br)c2O)c1 | 2 µg/mL (≈ 5.3 µM) | 1 µg/mL (≈ 2.65 µM) | 1 µg/mL (≈ 2.65 µM) | 2 µg/mL (≈ 5.3 µM) | 1 µg/mL (≈ 2.65 µM) | 2 µg/mL (≈ 5.3 µM) | inactive | inactive | 25 µM | 74 µM | 35 µM |
| C=CCc1ccc(O)c(-c2cc(CC=C)ccc2O)c1 [MAGNOLOL] | 16 µg/mL (≈ 60.1 µM) | 32 µg/mL (≈ 120 µM) | 32 µg/mL (≈ 120 µM) | 32 µg/mL (≈ 120 µM) | 32 µg/mL (≈ 120 µM) | 32 µg/mL (≈ 120 µM) |  |  | 48 µM | 62 µM | 58 µM |
| O=C(O)c1cn(C2CC2)c2cc(N3CCNCC3)c(F)cc2c1=O [CIPROFLOXACIN] | 0.25 µg/mL (≈ 0.754 µM) | 8 µg/mL (≈ 24.1 µM) | 32 µg/mL (≈ 96.6 µM) | 0.5 µg/mL (≈ 1.51 µM) | 8 µg/mL (≈ 24.1 µM) | 64 µg/mL (≈ 193 µM) |  |  |  |  |  |
| CCCc1cc(Br)c(O)c(-c2cc(CCC)cc(Br)c2O)c1 | 4 µg/mL (≈ 9.34 µM) | 4 µg/mL (≈ 9.34 µM) | 4 µg/mL (≈ 9.34 µM) | 4 µg/mL (≈ 9.34 µM) | 4 µg/mL (≈ 9.34 µM) | 8 µg/mL (≈ 18.7 µM) | inactive | inactive | 30 µM | 95 µM | 55 µM |
| C=CCc1cc(O)c(O)c(-c2cc(CC=C)cc(OC)c2O)c1 | 16 µg/mL (≈ 51.2 µM) | 16 µg/mL (≈ 51.2 µM) | 32 µg/mL (≈ 102 µM) | 16 µg/mL (≈ 51.2 µM) | 64 µg/mL (≈ 205 µM) | 128 µg/mL (≈ 410 µM) | inactive | inactive | > 100 µM | > 100 µM | > 100 µM |
